Assay results from ChEMBL document CHEMBL1145520, “RAS-RAF-MEK-dependent oxidative cell death involving voltage-dependent anion channels” (Nature, 2007).
pEC50, pIC50: −log10 of the molar value. The source made the active and inactive calls. The calls are words filed in the database; no cut-off is given here.

Legend:
[1] = tested on: U-937; test: Induction of cell death in human U937 cells; format: functional, cell-based
[2] = target: T1, Mitogen-activated protein kinase; ERK1/ERK2 (Homo sapiens) (UniProt P27361+P28482); test: Effect on ERK1/2 phosphorylation in human A673 cells by Western blot; format: cell-based
T1 sequence (P27361 whole entry, looked up): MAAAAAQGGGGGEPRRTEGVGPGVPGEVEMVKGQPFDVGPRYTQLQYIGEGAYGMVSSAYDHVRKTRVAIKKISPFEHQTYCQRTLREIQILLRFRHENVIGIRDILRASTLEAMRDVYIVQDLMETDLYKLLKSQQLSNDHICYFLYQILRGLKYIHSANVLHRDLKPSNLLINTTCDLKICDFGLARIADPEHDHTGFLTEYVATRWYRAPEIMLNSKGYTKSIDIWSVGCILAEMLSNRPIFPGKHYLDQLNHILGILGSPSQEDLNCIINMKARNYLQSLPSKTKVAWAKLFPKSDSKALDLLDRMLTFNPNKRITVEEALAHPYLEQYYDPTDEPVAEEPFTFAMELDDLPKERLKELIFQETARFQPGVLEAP
T1 sequence (P28482 whole entry, looked up): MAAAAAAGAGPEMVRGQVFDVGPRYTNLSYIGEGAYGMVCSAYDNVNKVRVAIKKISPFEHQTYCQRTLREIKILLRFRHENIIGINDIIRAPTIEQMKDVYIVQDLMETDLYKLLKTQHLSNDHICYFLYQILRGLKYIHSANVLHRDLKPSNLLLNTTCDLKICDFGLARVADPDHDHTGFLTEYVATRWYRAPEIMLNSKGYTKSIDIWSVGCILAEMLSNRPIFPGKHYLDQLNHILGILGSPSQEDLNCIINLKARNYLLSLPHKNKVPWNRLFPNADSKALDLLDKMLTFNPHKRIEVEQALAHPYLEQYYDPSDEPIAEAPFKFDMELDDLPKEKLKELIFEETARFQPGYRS
In short: (§1)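 Washed cells were lysed in pH 7.4 HEPES buffer containing orthovanadate, NaF, pyrophosphate, β-glycerophosphate and protease inhibitors. Lysates were run on SDS-PAGE, transferred to PVDF and blocked 1 h at room temperature. Blots were probed with a multiplex phospho-signalling antibody cocktail and read by infrared fluorescence scanning.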

[3] = tested on: HT-1080; test: Induction of cell death in human HT1080 cells in presence of PD-98059 by trypan blue exclusion method; format: functional, cell-based
[4] = tested on: BJ; test: Induction of cell death in human BJ cells expressing TERT, LT, ST and RAS G12V mutant genes cells in presence of MEK inhibitor 2 by trypan blue exclusion method; format: functional, cell-based
[5] = tested on: HT-1080; test: Induction of cell death in human HT1080 cells in presence of MEK inhibitor 2 by trypan blue exclusion method; format: functional, cell-based
[6] = tested on: BJ; test: Induction of cell death in human BJ cells expressing TERT, LT, ST and RAS G12V mutant genes cells at 9 uM; format: functional, cell-based
[7] = tested on: BJ; test: Prevention of induction of cell death in human BJ cells expressing TERT, LT, ST and RAS G12V mutant genes cells after 24 hrs in presence of butylated hydroxytoluene; format: functional, cell-based
In short: (§2)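 BJ-TERT/LT/ST/RASV12 cells treated 24 h with erastin across roughly 1–2.5 µM, together with DMSO or an antioxidant (α-tocopherol, BHT or β-carotene). Viability read afterwards.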

[8] = tested on: BJ; test: Prevention of induction of cell death in human BJ cells expressing TERT, LT, ST and RAS G12V mutant genes cells after 24 hrs in presence of alpha-tocopherol; format: functional, cell-based; in short: as §2
[9] = tested on: BJ; test: Effect on intracellular oxidative species in TERT expressing human BJ cells at 4.6 uM; format: functional, cell-based
In short: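 Cells seeded at 3 × 10^5 per 60 mm dish were grown overnight, then exposed to 4.6 erastin for 2–12 h; H2O2 for 5 min served as positive control. Cells were loaded with H2DCF-DA for 10 min, trypsinized, PBS-washed and stained with propidium iodide. Read-out was flow cytometry as percent of cells with DCF fluorescence in gate M1; n = 2.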

[10] = tested on: HT-1080; test: Suppression of induction of cell death in human HT1080 cells at […] by Alamar Blue assay in presence of glutathione; format: functional, cell-based
[11] = tested on: HT-1080; test: Suppression of induction of cell death in human HT1080 cells at […] by Alamar Blue assay in presence of butylated hydroxytoluene; format: functional, cell-based
[12] = tested on: HT-1080; test: Suppression of induction of cell death in human HT1080 cells at […] by Alamar Blue assay in presence of in presence of alpha-tocopherol; format: functional, cell-based
[13] = tested on: HT-1080; test: Induction of PARP1 cleavage in human HT1080 cells; format: functional, cell-based
In short: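 Cells were left untreated or given staurosporine or erastin for 6 or 8 h. Lysates were analysed by western blot for full-length and cleaved PARP1, with actin as loading control.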

[14] = tested on: BJ; test: Induction of cytochrome c release in mitochondrial fraction of human BJ cell expressing TERT, LT, ST and RAS G12V mutant genes at 20 ug/ml; format: functional, cell-based
In short: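 BJ-TERT/LT/ST/RASV12 cells seeded 3 × 10^6 per dish, incubated overnight at 37 °C, 5% CO2, then exposed to erastin 20 µg/ml for 6–26 h. Fractionated on ice by needle lysis: nuclei spun out at 400g, mitochondria pelleted at 10,500g. Cytochrome c detected by western blot in cytosolic and mitochondrial fractions.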

[15] = tested on: A673; test: Induction of pro-caspase 3 cleavage in human A673 cells; format: functional, cell-based
In short: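 Cells either untreated, given staurosporine, or given erastin for 6–10 h, then lysed in HEPES pH 7.4 buffer with phosphatase and protease inhibitors. Lysates run on SDS-PAGE, blotted to PVDF, probed with antibodies detecting active caspase-3, with actin as loading control. Bands read on infrared imager.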

[16] = tested on: Calu-1; test: Inhibition of human Calu1 cells expressing KRAS with activating mutations by trypan blue exclusion assay; format: functional, cell-based
In short: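 Calu-1 lung carcinoma cells (activating KRAS mutation) treated with erastin dilutions. Viability measured by Trypan blue exclusion with an automated cell viability analyser after trypsinization and resuspension in growth medium. IC50 derived from the dose series.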

[17] = tested on: BJ; test: Induction of cell death in TERT expressing human BJ cells; format: functional, cell-based
[18] = tested on: BJ; test: Induction of cell death in human BJ cells expressing TERT, LT, ST and RAS G12V mutant genes; format: functional, cell-based
[19] = target: T1, Mitogen-activated protein kinase; ERK1/ERK2 (Homo sapiens); test: Effect on ERK1/2 phosphorylation in TERT expressing human BJ cells by Western blot; format: cell-based; in short: as §1
[20] = target: T1, Mitogen-activated protein kinase; ERK1/ERK2 (Homo sapiens); test: Effect on ERK1/2 phosphorylation in human EWS502 cells by Western blot; format: cell-based; in short: as §1
[21] = target: T1, Mitogen-activated protein kinase; ERK1/ERK2 (Homo sapiens); test: Effect on ERK1/2 phosphorylation in human HT1080 cells by Western blot; format: cell-based; settings: HT-1080; in short: as §1
[22] = target: T1, Mitogen-activated protein kinase; ERK1/ERK2 (Homo sapiens); test: Effect on ERK1/2 phosphorylation in human SKES1 cells by Western blot; format: cell-based; in short: as §1
[23] = target: T1, Mitogen-activated protein kinase; ERK1/ERK2 (Homo sapiens); test: Effect on ERK1/2 phosphorylation in human […] cells by Western blot; format: cell-based; settings: SK-N-MC; in short: as §1
[24] = target: T1, Mitogen-activated protein kinase; ERK1/ERK2 (Homo sapiens); test: Effect on ERK1/2 phosphorylation in human SW872 cells by Western blot; format: cell-based; in short: as §1
[25] = target: T1, Mitogen-activated protein kinase; ERK1/ERK2 (Homo sapiens); test: Effect on ERK1/2 phosphorylation in human TC71 cells by Western blot; format: cell-based; in short: as §1
[26] = target: T1, Mitogen-activated protein kinase; ERK1/ERK2 (Homo sapiens); test: Effect on ERK1/2 phosphorylation in human U937 cells by Western blot; format: cell-based; settings: U-937; in short: as §1
[27] = tested on: SJSA-1; test: Induction of cell death in human SJSA1 cells; format: functional, cell-based
[28] = tested on: HeLa; test: Induction of cell death in human HeLa cells; format: functional, cell-based
[29] = Induction of cell death in human SKUT cells; format: functional, cell-based
[30] = tested on: LNCaP; test: Induction of cell death in human LNCaP cells; format: functional, cell-based
[31] = tested on: C-33-A; test: Induction of cell death in human C33A cells; format: functional, cell-based
[32] = tested on: SVR; test: Induction of cell death in human SVR cells; format: functional, cell-based
[33] = Induction of cell death in human A431NS cells; format: functional
[34] = tested on: BJ; test: Induction of cell death in human BJ cells expressing TERT, LT, ST and RAS G12V mutant genes in presence of U0126 by trypan blue exclusion method; format: functional, cell-based
In short: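 BJ-TERT/LT/ST/RASV12 cells were co-treated for 48 h with 1.5 µM erastin plus 20 µM U0126, 10 µM MEK inhibitor I or 50 µM MEK1/2 inhibitor. Viability was measured by automated Trypan blue exclusion of trypsinized cells resuspended in growth medium; n = 2 or 3.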

[35] = tested on: HT-1080; test: Induction of cell death in human HT1080 cells; format: functional, cell-based
[36] = tested on: SW872; test: Induction of cell death in human SW872 cells; format: functional
[37] = Induction of cell death in human TC32 cells; format: functional, cell-based, TC-32
[38] = Induction of cell death in human TC71 cells; format: functional, cell-based

Work on `CCOc1ccccc1-n1c(C(C)N2CCN(C(=O)COc3ccc(Cl)cc3)CC2)nc2ccccc2c1=O` (stereo not given) [ERASTIN] yielded an Activity [1] of 73%, a pEC50 ([1]; Homo sapiens, U-937) of 5.00 and an Activity [2] of 0.66 a.u. The pIC50 [3] was 6.00, the pIC50 [4] was 6.05 and the pIC50 [5] was 5.89. For the same molecule, the Activity [6] was “Active”, the Activity [7] was “Active” and the Activity [8] was “Active”. For the same molecule, the Activity [9] was “inactive”, the Activity [10] was “Active” and the Activity [11] was “Active”. For the same molecule, the Activity [12] was “Active”, the Activity [13] was “inactive” and the Activity [14] was “inactive”. The Activity [15] was “inactive”, the pIC50 [16] was 5.40 and the Activity [17] was 22%. For the same molecule, the pEC50 ([17]; Homo sapiens, BJ) was 5.00, the Activity [18] was 100% and the pEC50 ([18]; Homo sapiens, BJ) was 5.22. The Activity [19] was 0.09 a.u, the Activity [20] was 0.12 a.u and the Activity [21] was 0.53 a.u. For the same molecule, the Activity [22] was 0.25 a.u, the Activity [23] was 0.05 a.u and the Activity [24] was 0.12 a.u. For the same molecule, the Activity [25] was 0.23 a.u, the Activity [26] was 0.27 a.u and the Activity [27] was 100%. The pEC50 ([27]; Homo sapiens, SJSA-1) was 4.92, the Activity [28] was 94% and the pEC50 ([28]; Homo sapiens, HeLa) was 6.22. For the same molecule, the Activity [29] was 73%, the pEC50 ([29]; Homo sapiens, SKUT) was 5.40 and the Activity [30] was 32%. The pEC50 ([30]; Homo sapiens, LNCaP) was 5.22, the Activity [31] was 21% and the pEC50 ([31]; Homo sapiens, C-33-A) was 6.22. It also gave an Activity [32] of 20%, a pEC50 ([32]; Mus musculus, SVR) of 5.60 and an Activity [33] of 0%. For the same molecule, the pIC50 [34] was 4.51, the Activity [35] was 98% and the pEC50 ([35]; Homo sapiens, HT-1080) was 5.70. For the same molecule, the Activity [36] was 0%, the Activity [37] was 88% and the pEC50 ([37]; Homo sapiens, TC-32) was 5.10. The Activity [38] was 92% and the pEC50 ([38]; Homo sapiens, TC-71) was 5.00.
